Measured values published in ChEMBL document CHEMBL1123888, “Aldosterone antagonists. 2. Synthesis and biological activities of 11,12-dehydropregnane derivatives” (J Med Chem, 1987).
Active and inactive are the calls of the source. The calls are words filed in the database; no cut-off is given here.

Assays:
[1] = molecular target: T1, Progesterone receptor (Rattus norvegicus) (UniProt Q63449); assay: In vivo relative Progestational activity in Male Sprague-Dawley rats was determined.; type: functional, organism-based
T1 sequence (whole entry): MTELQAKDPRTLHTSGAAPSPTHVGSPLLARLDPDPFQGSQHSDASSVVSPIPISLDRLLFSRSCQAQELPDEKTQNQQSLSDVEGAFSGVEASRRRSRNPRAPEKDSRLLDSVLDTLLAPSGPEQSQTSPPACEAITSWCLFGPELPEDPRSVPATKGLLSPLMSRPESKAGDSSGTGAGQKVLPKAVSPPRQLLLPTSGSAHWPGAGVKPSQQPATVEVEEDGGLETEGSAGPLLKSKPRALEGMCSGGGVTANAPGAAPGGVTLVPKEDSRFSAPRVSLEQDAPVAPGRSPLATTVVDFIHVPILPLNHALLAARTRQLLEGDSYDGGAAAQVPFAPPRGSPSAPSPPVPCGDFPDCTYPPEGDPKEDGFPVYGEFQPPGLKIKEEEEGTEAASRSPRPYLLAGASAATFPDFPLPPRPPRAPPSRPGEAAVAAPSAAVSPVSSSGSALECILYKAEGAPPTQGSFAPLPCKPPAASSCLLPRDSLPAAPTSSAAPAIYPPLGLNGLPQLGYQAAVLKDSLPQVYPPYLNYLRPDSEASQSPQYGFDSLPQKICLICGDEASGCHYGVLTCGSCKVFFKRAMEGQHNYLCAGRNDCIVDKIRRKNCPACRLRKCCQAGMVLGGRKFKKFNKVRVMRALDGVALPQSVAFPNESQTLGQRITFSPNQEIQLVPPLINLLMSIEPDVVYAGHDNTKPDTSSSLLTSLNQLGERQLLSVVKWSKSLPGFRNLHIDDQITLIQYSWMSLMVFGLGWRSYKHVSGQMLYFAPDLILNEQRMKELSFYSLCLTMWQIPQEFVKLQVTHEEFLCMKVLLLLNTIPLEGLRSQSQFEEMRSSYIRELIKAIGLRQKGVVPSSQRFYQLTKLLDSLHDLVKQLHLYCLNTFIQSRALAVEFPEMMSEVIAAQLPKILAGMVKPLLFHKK

[2] = molecular target: T1, Progesterone receptor (Rattus norvegicus); assay: Relative binding affinity against progesterone receptor in […]
[3] = molecular target: T2, Mineralocorticoid receptor (Rattus norvegicus) (UniProt P22199); assay: Relative binding affinity against Mineralocorticoid Receptor in Male Sprague-Dawley rats
T2 sequence (whole entry): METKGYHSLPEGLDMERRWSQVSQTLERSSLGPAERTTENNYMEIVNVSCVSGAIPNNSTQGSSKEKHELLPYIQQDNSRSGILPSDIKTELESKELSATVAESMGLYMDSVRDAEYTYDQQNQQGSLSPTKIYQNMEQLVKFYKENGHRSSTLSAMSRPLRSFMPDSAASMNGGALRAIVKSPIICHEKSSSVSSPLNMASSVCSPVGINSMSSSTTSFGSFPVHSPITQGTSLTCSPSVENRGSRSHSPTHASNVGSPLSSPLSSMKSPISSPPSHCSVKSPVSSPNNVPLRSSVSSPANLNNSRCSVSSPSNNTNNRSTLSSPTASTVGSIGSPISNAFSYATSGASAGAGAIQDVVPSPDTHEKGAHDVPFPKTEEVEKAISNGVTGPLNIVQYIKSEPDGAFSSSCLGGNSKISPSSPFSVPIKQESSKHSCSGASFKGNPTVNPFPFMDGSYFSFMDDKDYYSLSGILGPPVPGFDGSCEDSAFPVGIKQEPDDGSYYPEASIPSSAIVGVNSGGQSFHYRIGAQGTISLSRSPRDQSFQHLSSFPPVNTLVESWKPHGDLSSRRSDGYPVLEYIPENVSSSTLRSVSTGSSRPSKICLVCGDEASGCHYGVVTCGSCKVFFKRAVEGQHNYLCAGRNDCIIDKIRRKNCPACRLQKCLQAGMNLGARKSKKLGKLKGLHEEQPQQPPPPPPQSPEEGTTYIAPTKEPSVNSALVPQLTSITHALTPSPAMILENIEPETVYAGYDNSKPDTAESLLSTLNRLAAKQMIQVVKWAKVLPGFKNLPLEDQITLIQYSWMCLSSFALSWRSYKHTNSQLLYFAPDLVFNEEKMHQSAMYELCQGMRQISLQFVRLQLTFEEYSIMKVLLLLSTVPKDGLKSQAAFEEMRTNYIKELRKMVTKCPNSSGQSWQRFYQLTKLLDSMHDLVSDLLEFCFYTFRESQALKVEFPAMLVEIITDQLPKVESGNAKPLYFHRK
Outline: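 Renal cytosol from male Sprague-Dawley rats (4-8 weeks) adrenalectomized bilaterally 1 or 2 days earlier. Incubated with various competitor concentrations and about 1 nM [3H]aldosterone, for 42-48 h at 0 °C or 100-120 min at 25 °C. Charcoal (DCC) separation of bound and free.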

[4] = molecular target: T2, Mineralocorticoid receptor (Rattus norvegicus); assay: In vivo relative Mineralocorticoid activity in Male Sprague-Dawley rats; type: functional, organism-based
[5] = molecular target: T2, Mineralocorticoid receptor (Rattus norvegicus); assay: Relative binding affinity against Mineralocorticoid receptor in Male Sprague-Dawley rats
Outline: (§1)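 Renal cytosol came from male Sprague-Dawley rats (4-8 weeks) adrenalectomized bilaterally 1 or 2 days earlier. It was incubated with various competitor concentrations and about 1 nM [3H]Ald for 42-48 h at 0 °C or 100-120 min at 25 °C. Bound and free steroid were separated by DCC.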

[6] = molecular target: T2, Mineralocorticoid receptor (Rattus norvegicus); assay: Antagonist activity against Mineralocorticoid receptor after po administration in Male Sprague Dawley rats; (+) =positive; type: functional, organism-based; conditions: filed as antagonist
Outline: (§2)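 Male rats were bilaterally adrenalectomized (bioassay modified from Kagawa). Ald (1 µg/kg) was given sc, immediately followed by test compound in sesame oil sc or orally. Urine was collected from 2 to 6 h after steroid. Potency came from the urinary Na/K ratio of sample versus control, with 95% confidence limits.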

[7] = molecular target: T2, Mineralocorticoid receptor (Rattus norvegicus); assay: Antagonist activity against Mineralocorticoid receptor after oral administration in Male Sprague Dawley rats; (-) = negative; type: functional, organism-based; outline: as §2
[8] = molecular target: T2, Mineralocorticoid receptor (Rattus norvegicus); assay: Antagonist activity against Mineralocorticoid receptor was determined after subcutaneous administration in Male Sprague Dawley rats; type: functional, organism-based; outline: as §2
[9] = molecular target: T2, Mineralocorticoid receptor (Rattus norvegicus); assay: Relative potency compared to Aldosterone;Range is 1.2-1.6; type: functional
[10] = molecular target: T2, Mineralocorticoid receptor (Rattus norvegicus); assay: Relative binding affinity to the rat mineralocorticoid receptor determined in rat renal cytosol using [3]Ald as ligand; outline: as §1
[11] = molecular target: T2, Mineralocorticoid receptor (Rattus norvegicus); assay: Relative binding affinity against mineralocorticoid receptor determined in rat renal cytosol using [3]Ald as ligand; outline: as §1
[12] = molecular target: T1, Progesterone receptor (Rattus norvegicus); assay: Relative binding affinity against progesterone receptor determined in rat […] cytosol using [3H]DHT as ligand
[13] = molecular target: T2, Mineralocorticoid receptor (Rattus norvegicus); assay: Relative potency compared to Aldosterone;Range is 72-216; type: functional
[14] = molecular target: T2, Mineralocorticoid receptor (Rattus norvegicus); assay: Agonist activity against Mineralocorticoid receptor was determined after subcutaneous administration in Male Sprague Dawley rats; (+) =positive; type: functional, organism-based; conditions: filed as agonist
[15] = molecular target: T3, Androgen receptor (Rattus norvegicus) (UniProt P15207); assay: Relative anti-androgenic activity as suppressive effect on weight increase of ventral prostate in castrated immature rats given testosterone propionate; type: functional; conditions: Prostate gland
T3 sequence (whole entry): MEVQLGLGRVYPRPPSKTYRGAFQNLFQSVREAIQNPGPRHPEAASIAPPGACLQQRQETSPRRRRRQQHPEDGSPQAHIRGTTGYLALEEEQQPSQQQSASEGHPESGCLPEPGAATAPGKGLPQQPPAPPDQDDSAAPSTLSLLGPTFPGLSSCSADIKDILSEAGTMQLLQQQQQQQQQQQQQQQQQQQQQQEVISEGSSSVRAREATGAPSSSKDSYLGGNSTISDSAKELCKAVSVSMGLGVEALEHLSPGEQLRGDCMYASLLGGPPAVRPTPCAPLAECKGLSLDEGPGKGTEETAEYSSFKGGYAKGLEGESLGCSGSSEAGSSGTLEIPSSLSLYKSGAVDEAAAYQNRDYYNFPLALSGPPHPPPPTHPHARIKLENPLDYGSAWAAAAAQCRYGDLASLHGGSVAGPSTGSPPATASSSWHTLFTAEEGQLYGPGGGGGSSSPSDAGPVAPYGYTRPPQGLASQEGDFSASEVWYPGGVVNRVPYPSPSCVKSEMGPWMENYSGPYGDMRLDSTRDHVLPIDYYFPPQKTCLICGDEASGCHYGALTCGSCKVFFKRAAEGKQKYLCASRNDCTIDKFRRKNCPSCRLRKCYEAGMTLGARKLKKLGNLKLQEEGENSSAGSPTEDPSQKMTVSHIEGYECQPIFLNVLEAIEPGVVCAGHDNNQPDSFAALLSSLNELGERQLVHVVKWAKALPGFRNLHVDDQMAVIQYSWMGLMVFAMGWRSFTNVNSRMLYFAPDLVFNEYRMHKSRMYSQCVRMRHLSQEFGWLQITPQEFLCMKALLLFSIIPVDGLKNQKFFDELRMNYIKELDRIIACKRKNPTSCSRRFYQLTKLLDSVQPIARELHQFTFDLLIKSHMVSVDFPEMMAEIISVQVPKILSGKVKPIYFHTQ
Outline: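 Male Sprague-Dawley rats (3 weeks old) were castrated 3 days earlier. […] Suppression of accessory sex organ weight gain gave relative antiandrogenic activity.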

Rattus norvegicus = organism: Rattus norvegicus; assay: Displacement of [3H]promegestone from progestin receptor of rat uterine cytosol at 0 degree Centigrade
Outline: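 Uteri from estradiol-primed rats supplied the cytosol. It was incubated with various competitor concentrations and about 1 nM [3H]promegestone for 16-20 h at 0 °C. Bound and free steroid were separated by DCC. RBA (progesterone = 100%) = 100 × ratio of the 50%-inhibition concentrations of standard and competitor.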

[16] = molecular target: T2, Mineralocorticoid receptor (Rattus norvegicus); assay: Relative anti-mineralocorticoid potency compared to Spironolactone after oral administration; type: functional, organism-based; outline: as §2
[17] = molecular target: T2, Mineralocorticoid receptor (Rattus norvegicus); assay: Antagonist activity against Mineralocorticoid receptor after subcutaneous administration in Male Sprague Dawley rats; (+) =positive; type: functional, organism-based; conditions: filed as antagonist; outline: as §2
[18] = molecular target: T2, Mineralocorticoid receptor (Rattus norvegicus); assay: Antagonist activity against Mineralocorticoid receptor after po administration in Male Sprague Dawley rats; (-) = negative; type: functional, organism-based; outline: as §2
[19] = molecular target: T2, Mineralocorticoid receptor (Rattus norvegicus); assay: Antagonist activity against Mineralocorticoid receptor after subcutaneous administration in Male Sprague Dawley rats; (-) = negative; type: functional, organism-based; outline: as §2
[20] = molecular target: T2, Mineralocorticoid receptor (Rattus norvegicus); assay: Relative potency ompared to Aldosterone;Range 4-187; type: functional
[21] = molecular target: T2, Mineralocorticoid receptor (Rattus norvegicus); assay: Agonist activity against Mineralocorticoid receptor after subcutaneous administration in Male Sprague Dawley rats; (+) =positive; type: functional, organism-based; conditions: filed as agonist
[22] = molecular target: T2, Mineralocorticoid receptor (Rattus norvegicus); assay: Relative potency compared to Aldosterone;Range 14-224; type: functional
[23] = molecular target: T2, Mineralocorticoid receptor (Rattus norvegicus); assay: Relative potency compared to Aldosterone;Range is 53-97; type: functional

CC(=O)[C@H]1CC[C@H]2[C@@H]3CCC4=CC(=O)CC[C@]4(C)[C@H]3CC[C@]12C
Relative activity [1]: 1 | RBA [2]: 100%

C[C@]12C[C@H](O)[C@H]3[C@@H](CCC4=CC(=O)CC[C@@]43C)[C@@H]1CC[C@@H]2C(=O)CO
RBA [3]: 14% | Relative activity [4]: 0.14

C[C@]12CCC(=O)C=C1CC[C@@H]1[C@@H]2[C@H]2C[C@]3(CO2)[C@@H](C(=O)CO)CC[C@@H]13
relative binding affinity (RBA) [5]: 50

CC12C=CC(=O)C=C1C1CC1C1C2C=CC2(C)C1C1CC1[C@@]21CCC(=O)O1 (some centres undefined)
Activity [6]: Antagonist | Activity [7]: inactive | Activity [8]: inactive | Relative potency [9]: 1.2 | RBA [10]: 480% | RBA [11]: 250% | RBA [12]: 150%

CC12C=CC(=O)C=C1C=CC1C2C=CC2(C)C1C1CC1[C@@]21CCC(=O)O1 (some centres undefined)
Activity [8]: inactive | RBA [10]: 200% | Relative potency [13]: 72 | RBA [11]: 160% | RBA [12]: 19% | Activity [14]: Agonist

C[C@]12CC[C@H]3[C@@H](CCC4=CC(=O)CC[C@@]43C)[C@@H]1CC[C@@H]2C(=O)CO
RBA [3]: 58% | Relative activity [4]: 1

CC(=O)[C@H]1CC[C@H]2[C@@H]3CCC4=CC(=O)CC[C@]4(C)[C@H]3C=C[C@]12C
Relative activity [1]: 3 | relative binding affinity (RBA) [2]: 220

CC12CCC(=O)C=C1C=CC1C2C=CC2(C)C1CC[C@@]21CCC(=O)O1 (some centres undefined)
Activity [15]: 1 | RBA (Rattus norvegicus): 4.7% | Activity [7]: inactive | Relative potency [16]: 2 | Activity [17]: Antagonist | RBA [10]: 64% | RBA [11]: 70% | Activity [18]: inactive

CC(=O)[C@H]1CC[C@H]2[C@@H]3CCC4=CC(=O)CC[C@@H]4[C@H]3CC[C@]12C
Relative activity [1]: 10.7 | relative binding affinity (RBA) [2]: 650

CC12C=CC(=O)C=C1C1CC1C1C2C=CC2(C)C1CC[C@@]21CCC(=O)O1 (some centres undefined)
RBA (Rattus norvegicus): 11% | Activity [19]: inactive | Relative potency [20]: 4 | RBA [10]: 300% | RBA [11]: 320% | Activity [21]: Agonist

CC12CCC(=O)C=C1C1CC1C1C2C=CC2(C)C1CC[C@@]21CCC(=O)O1 (some centres undefined)
RBA (Rattus norvegicus): 56% | Activity [8]: inactive | RBA [10]: 30% | Relative potency [22]: 14 | RBA [11]: 580% | Activity [14]: Agonist

CC(=O)S[C@@H]1CC2=CC(=O)CCC2(C)C2C=CC3(C)C(CC[C@@]34CCC(=O)O4)C21 (some centres undefined)
Activity [19]: inactive | Relative potency [23]: 53 | RBA [10]: 169% | RBA [11]: 43% | RBA [12]: 14% | Activity [21]: Agonist

C[C@]12CC[C@@H]3C4CCC(=O)C=C4CC[C@H]3[C@@H]1CC[C@@H]2C(=O)CO (some centres undefined)
relative binding affinity (RBA) [5]: 170 | Relative activity [4]: 1.5

CC12CCC(=O)C=C1CCC1C2C=CC2(C)C(C(=O)CO)CCC12 (centres undefined)
relative binding affinity (RBA) [5]: 150 | Relative activity [4]: 1
